The source of these data is ChEMBL document CHEMBL1811904, “Preventive oral treatment with resveratrol pro-prodrugs drastically reduce colon inflammation in rodents” (J Med Chem, 2010).

Active and inactive are the calls of the source. No cut-off for these calls is given here.

Series [1] concerns CCD-18Co. The experiment in a line: Antiinflammatory activity in human CCD-18Co cells assessed as inhibition of IL1beta-induced PGE2 production at 2.5 to 25 uM after 18 hrs. The format is functional, cell-based.
In series [2] the test system is Mus musculus. Description: Antiinflammatory activity in C57BL/6J mouse model of DSS-induced colon inflammation assessed as reduction of colon IL6 level at 2.1 mg/kg/day, po for 21 days followed by compound dosing for 8 days co-administered with DSS followed by 2.1 mg/kg/day, po dosing for 6 days in absence of DSS measured on days 29 and day 35 by chemiluminescence assay. The format is functional, organism-based. Summed up: (§1)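 After 21 days of chow with compound at 2.1 mg/kg day and 8 days of 1% DSS, distal colon mucosa (40 mg) homogenized in PBS with protease inhibitors and spun 15,000g, 30 min, 4 °C. Supernatants pooled per group to 300 µg protein and run on a 40-cytokine mouse inflammation antibody array. Chemiluminescent detection, densitometry; duplicate measurements.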

Series [3] relates to Mus musculus. The experiment in a line: Effect on body weight in C57BL/6J mouse model of DSS-induced colon inflammation at 2.1 mg/kg/day, po for 21 days followed by compound dosing for 8 days co-administered with DSS followed by 2.1 mg/kg/day, po dosing for 6 days in absence of DSS measured on days 29 and day 35. The format is functional, organism-based. In a few lines:
(§2)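 Diet supplemented at 2.1 mg/kg day for 21 days before 8 days of 1% DSS in sterilized drinking water ad libitum; n=10 per group. Body weight followed through DSS and recovery phases; DAI combines stool blood, stool consistency and weight loss. ANOVA with Tukey post-hoc, mean ± SD.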

For series [4], the system named is Mus musculus. The experiment in a line: Antiinflammatory activity in C57BL/6J mouse model of DSS-induced colon inflammation assessed as reduction in morphological signs of cell damage at 2.1 mg/kg/day, po for 21 days followed by compound dosing for 8 days co-administered with DSS followed by 2.1 mg/kg/day, po dosing for 6 days in absence of DSS measured on days 29 and day 35. The format is functional, organism-based. Summed up:
(§3)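 Standard chow with compound at 2.1 mg/kg day for 21 days, then 1% DSS in sterilized drinking water ad libitum for the last 8 days (29 days total); n=10 per group, with control and DSS-only groups. Distal colon sections stained with hematoxylin and eosin and scored by Araki system: 0-4 each for surface epithelial loss, crypt destruction, inflammatory cell infiltration (max 12); mean ± SEM, Kruskal-Wallis then Mann-Whitney.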

The test system of series [5] is Mus musculus. The experiment in a line: Antiinflammatory activity in C57BL/6J mouse model of DSS-induced colon inflammation assessed as reduction of colon MIP1gamma level at 2.1 mg/kg/day, po for 21 days followed by compound dosing for 8 days co-administered with DSS followed by 2.1 mg/kg/day, po dosing for 6 days in absence of DSS measured on days 29 and day 35 by chemiluminescence assay. The series is classed as functional, organism-based. Summed up: as §1

Series [6] relates to Mus musculus. The experiment in a line: Antiinflammatory activity in C57BL/6J mouse model of DSS-induced colon inflammation assessed as reduction in disease activity index at 2.1 mg/kg/day, po for 8 days co-administered with DSS measure on day 8. The format is functional, organism-based. Summed up:
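No pre-feeding: compound co-administered with 1% DSS in drinking water for 8 days at 2.1 mg/kg day; n=14 per group, with DSS-only and untreated control groups. DAI scored from stool blood, stool form and weight loss.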

The subject of series [7] is Mus musculus. The experiment in a line: Antiinflammatory activity in C57BL/6J mouse model of DSS-induced colon inflammation assessed as reduction in disease activity index at 2.1 mg/kg/day, po for 21 days followed by compound dosing for 8 days co-administered with DSS followed by 2.1 mg/kg/day, po dosing for 6 days in absence of DSS measured on days 29 and day 35. The series is classed as functional, organism-based. Summed up: as §2

The test system of series [8] is Mus musculus. Description: Antiinflammatory activity in C57BL/6J mouse model of DSS-induced colon inflammation assessed as preservation of mucosal architecture at 2.1 mg/kg/day, po for 21 days followed by compound dosing for 8 days co-administered with DSS followed by 2.1 mg/kg/day, po dosing for 6 days in absence of DSS measured on days 29 and day 35. The series is classed as functional, organism-based. Summed up:
as §3

Series [9] relates to Mus musculus. The experiment in a line: Antiinflammatory activity in C57BL/6J mouse model of DSS-induced colon inflammation assessed as reduction of colon TNFRp55 level at 2.1 mg/kg/day, po for 21 days followed by compound dosing for 8 days co-administered with DSS followed by 2.1 mg/kg/day, po dosing for 6 days in absence of DSS measured on days 29 and day 35 by chemiluminescence assay. The series is classed as functional, organism-based. In a few lines:
as §1

Series [10] relates to Mus musculus. Description: Antiinflammatory activity in C57BL/6J mouse model of DSS-induced colon inflammation assessed as reduction of colon MIG level at 2.1 mg/kg/day, po for 21 days followed by compound dosing for 8 days co-administered with DSS followed by 2.1 mg/kg/day, po dosing for 6 days in absence of DSS measured on days 29 and day 35 by chemiluminescence assay. The format is functional, organism-based. Summed up: as §1

Series [11] relates to Mus musculus. The experiment in a line: Increase in Lactobacilli count in C57BL/6J mouse distal colon mucosa with DSS-induced colon inflammation at 2.1 mg/kg/day, po for 21 days followed by compound dosing for 8 days co-administered with DSS followed by 2.1 mg/kg/day, po dosing for 6 days in absence of DSS by fecal microbiota analysis relative to control. The format is functional, organism-based. In a few lines: (§4)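 Fecal samples collected on days 0, 21 (before DSS) and 29 (after 8 days of 1% DSS) from mice fed 2.1 mg/kg day compound in chow. Bifidobacteria, lactobacilli, clostridia, enterobacteria and E. coli counted; ANOVA with Tukey post-hoc, mean ± SD.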

Series [12] has as its system Mus musculus. Description: Increase in Bifidobacterial count in C57BL/6J mouse distal colon mucosa with DSS-induced colon inflammation at 2.1 mg/kg/day, po for 21 days followed by compound dosing for 8 days co-administered with DSS followed by 2.1 mg/kg/day, po dosing for 6 days in absence of DSS by fecal microbiota analysis relative to control. The format is functional, organism-based. Summed up: as §4

A short description of series [13]: Cytotoxicity against human CCD-18Co cells at >10 uM after 8 hrs by MTT assay. The format is cell-based. A general note: Tetrazolium dyes change colour on reduction, which living cells bring about.
Series [14] concerns CCD-18Co. Description: Antiinflammatory activity in human CCD-18Co cells assessed inhibition of IL1beta-induced PGE2 production at 1 to 7.5 uM after 18 hrs. The series is classed as functional, cell-based.
Series [15] concerns Mus musculus. Description: Increase in Clostridia count in C57BL/6J mouse distal colon mucosa with DSS-induced colon inflammation at 2.1 mg/kg/day, po for 21 days followed by compound dosing for 8 days co-administered with DSS followed by 2.1 mg/kg/day, po dosing for 6 days in absence of DSS by fecal microbiota analysis relative to control. The format is functional, organism-based. In a few lines: as §4

Series [16] has as its system Mus musculus. Description: Reduction in Escherichia coli count in C57BL/6J mouse distal colon mucosa with DSS-induced colon inflammation at 2.1 mg/kg/day, po for 21 days followed by compound dosing for 8 days co-administered with DSS followed by 2.1 mg/kg/day, po dosing for 6 days in absence of DSS by fecal microbiota analysis relative to control. The format is functional, organism-based. Summed up: as §4

The test system of a further series is Caco-2. Description: Metabolic stability in human Caco2 cells after 6 hrs by LC-MS-MS analysis. The series is classed as ADME, cell-based. The conditions noted are these: caco-2, 6 h. In a few lines:
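Compounds incubated with human colon Caco-2 cells; cell media sampled at 6 h and analyzed by LC-MS-MS for parent compound and hydrolysis/conjugation products.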

For a further series, the system named is Stomach. The experiment in a line: Stability in C57BL/6J mouse stomach at 84 mg/kg administered through intragastric route measured after 8 hrs by HPLC-MS-MS analysis. The format is ADME, organism-based. More on the design: dose 84 mg/kg, route intragastric. The conditions noted are these: in vivo, po. In a few lines:
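Healthy mice given 84 mg/kg by intragastric probe in ethanol:water (5:95, v:v); n=24 per group, three killed at each of 0.25, 0.5, 1, 2, 4, 8, 12 and 24 h. Stomach contents analyzed by HPLC-MS-MS for parent compounds and metabolites; AUC and Cmax derived.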

In series [17] the test system is CCD-18Co. Description: Antiinflammatory activity in human CCD-18Co cells assessed inhibition of IL1beta-induced PGE2 production at 1 uM after 18 hrs. The series is classed as functional, cell-based.

As to `OC[C@H]1O[C@@H](Oc2cc(/C=C/c3ccc(O)cc3)cc(O[C@@H]3O[C@H](CO)[C@@H](O)[C@H](O)[C@H]3O)c2)[C@H](O)[C@@H](O)[C@@H]1O`, the inhibition result with CCD-18Co [1] was “inactive”. The outcome with Mus musculus [2], in the series on Mus musculus [4], in the series on Mus musculus [5], with Mus musculus [8], in the series on Mus musculus [9] and with Mus musculus [10] was Active. Also, the result in the series with Mus musculus [3], in the series with Mus musculus [6], in the series with Mus musculus [7], in the series on Mus musculus [11] and in the series on Mus musculus [12] was inactive.
With `CCCCCCCCCCCC(=O)OC[C@H]1O[C@@H](Oc2cc(O)cc(/C=C/c3ccc(O)cc3)c2)[C@H](O)[C@@H](O)[C@@H]1O`, in series [13], the Activity result is on record as “Toxic”. For the same compound, in the series with CCD-18Co [14], the inhibition result is “Active”.
The corresponding values for `CCCCCCCCCCCCCCCC(=O)OC[C@H]1O[C@@H](Oc2cc(O)cc(/C=C/c3ccc(O)cc3)c2)[C@H](O)[C@@H](O)[C@@H]1O` are “Toxic” and “Active”.
In the case of `CCCCCCCC(=O)OC[C@H]1O[C@@H](Oc2cc(O)cc(/C=C/c3ccc(O)cc3)c2)[C@H](O)[C@@H](O)[C@@H]1O`, in the series with CCD-18Co [14], the inhibition entry is “Active”. Moreover, the outcome with Mus musculus [2], with Mus musculus [3], with Mus musculus [4], in the series on Mus musculus [5], in the series with Mus musculus [7] and in the series on Mus musculus [8] was Active. The result in the series with Mus musculus [15], in the series on Mus musculus [9], with Mus musculus [10], in the series with Mus musculus [11], in the series on Mus musculus [12] and in the series on Mus musculus [16] was Active. In the series with Mus musculus [6], the outcome was inactive. In addition, in the series with Caco-2, the Stability result is “Stable”.
Regarding `Oc1ccc(/C=C/c2cc(O)cc(O)c2)cc1` [RESVERATROL], the inhibition entry with CCD-18Co [1] and in the series with CCD-18Co [17] was “Active” throughout. In addition, the result with Mus musculus [2], in the series with Mus musculus [4], with Mus musculus [5], in the series on Mus musculus [8], in the series with Mus musculus [15] and in the series with Mus musculus [9] was Active. In addition, the result in the series with Mus musculus [10] and in the series on Mus musculus [16] was Active. Besides, the result in the series on Mus musculus [3], with Mus musculus [6], with Mus musculus [7], in the series on Mus musculus [11] and in the series on Mus musculus [12] was inactive. The Stability result in the series with Stomach and in the series with Caco-2 was “Stable” each time.
As to `CCCCCCCCCCCCCCCCCC(=O)OC[C@H]1O[C@@H](Oc2cc(O)cc(/C=C/c3ccc(O)cc3)c2)[C@H](O)[C@@H](O)[C@@H]1O`, in series [13], the Activity result is “Toxic”. In the series on CCD-18Co [14], the inhibition entry is “Active”.
Regarding `OC[C@H]1O[C@@H](Oc2ccc(/C=C/c3cc(O)cc(O[C@@H]4O[C@H](CO)[C@@H](O)[C@H](O)[C@H]4O)c3)cc2)[C@H](O)[C@@H](O)[C@@H]1O`, the inhibition result in the series on CCD-18Co [1] is “inactive”.
For `OC[C@H]1O[C@@H](Oc2ccc(/C=C/c3cc(O)cc(O)c3)cc2)[C@H](O)[C@@H](O)[C@@H]1O`, the inhibition entry with CCD-18Co [1] was “Active”.
Turning to `OC[C@H]1O[C@@H](Oc2cc(O)cc(/C=C/c3ccc(O)cc3)c2)[C@H](O)[C@@H](O)[C@@H]1O`, the inhibition entry with CCD-18Co [1] is “inactive”. Besides, the outcome with Mus musculus [2], in the series with Mus musculus [4], with Mus musculus [5], in the series on Mus musculus [8], with Mus musculus [9] and in the series on Mus musculus [10] was Active. For the same compound, the result in the series with Mus musculus [3], with Mus musculus [6], in the series with Mus musculus [7], in the series on Mus musculus [11] and in the series with Mus musculus [12] was inactive.
`CCCC(=O)OC[C@H]1O[C@@H](Oc2cc(O)cc(/C=C/c3ccc(O)cc3)c2)[C@H](O)[C@@H](O)[C@@H]1O`: the inhibition entry with CCD-18Co [14] is “Active”. The outcome in the series on Mus musculus [2], with Mus musculus [3], in the series on Mus musculus [4], with Mus musculus [5], with Mus musculus [7] and in the series with Mus musculus [8] was Active. The outcome with Mus musculus [15], with Mus musculus [9], in the series on Mus musculus [10], with Mus musculus [11], with Mus musculus [12] and with Mus musculus [16] was Active. The outcome in the series on Mus musculus [6] was inactive. Further, the Stability result with Caco-2 was “Stable”.
